# Active and inactive are the calls of the source. No cut-off for these calls is given here.
# Columns and labels:
# Type in all cases: functional, cell-based
# E2R [1] = assay: Induction of apoptosis in human E2R cells expressing EBV assessed as condensed and fragmented nuclei at 25 to 100 uM after 18 hrs by epifluorescent microscopy
# In short: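 BL41-derived E2R cells (EBV-positive, apoptosis-resistant) grown in RPMI with 4 mM L-glutamine and 10% FCS at 37 °C, 5% CO2. Seeded at 3 × 10^5 cells/mL and exposed to compounds in DMSO (≤0.5% v/v) for 18 h. Cells fixed in 4% p-formaldehyde and stained with DAPI (0.2 µg/mL). Condensed/fragmented nuclei scored in ≥500 cells from random fields by epifluorescence microscopy.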
# E2R [2] = assay: Antioxidant activity in human E2R cells assessed as intracellular peroxide level at 25 to 100 uM after 1 hr by flow cytometry in presence of DCFH-DA
# In short: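 E2R cells (EBV-positive, apoptosis-resistant isogenic Burkitt line) in RPMI with 4 mM L-glutamine, 10% FCS, 37 °C, 5% CO2. Compounds in DMSO (0.2%) for 1 h in RPMI, then 10 µM DCFH-DA for 20 min at 37 °C. Flow cytometry, excitation 488 nm, emission 533 nm (FL-1), 10,000 events per sample.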
# BL-41 = assay: Induction of apoptosis in human EBV deficient BL41 cells assessed as condensed and fragmented nuclei at 25 to 100 uM after 18 hrs by epifluorescent microscopy
# In short: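 BL41 (EBV-negative Burkitt lymphoma) cells in RPMI with 4 mM L-glutamine, 10% FCS at 37 °C, 5% CO2. Seeded at 3 × 10^5 cells/mL and exposed 18 h to compounds in DMSO (≤0.5% v/v). Cells fixed in 4% p-formaldehyde, stained with DAPI 0.2 µg/mL. At least 500 cells in random fields scored by epifluorescence for condensed/fragmented nuclei.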
SMILES,Activity (E2R [1]),Activity (E2R [2]),Activity (BL-41)
COc1cc(/C=C2\C(=O)OC[C@@H]2C(=O)c2ccc(O)c(OC)c2)ccc1O,Active,–,–
COc1cc2c(cc1O)[C@H](c1ccc(O)c(O)c1)[C@H]1COC[C@@H]1C2,–,inactive,–
COc1cc(C(=O)[C@H]2COC(=O)[C@@H]2C(O)c2ccc(O)c(OC)c2)ccc1O (stereo partly specified),Active,–,–
COc1cc(C[C@H]2CO[C@H](c3ccc(O)c(OC)c3)[C@H]2CO)ccc1O,inactive,–,inactive
COc1cc(C[C@H]2C(=O)OC[C@@H]2[C@H](O)c2ccc(O)c(OC)c2)ccc1O,inactive,–,inactive
COc1cc(C[C@H]2COC(=O)[C@@H]2Cc2ccc(O)c(OC)c2)ccc1O,Active,Active,Active
COc1cc([C@H]2c3cc(O)c(OC)cc3C[C@@H](CO)[C@@H]2CO)ccc1O,inactive,–,inactive
COc1cc(C[C@H]2COC(=O)[C@@H]2C(O)c2ccc(O)c(OC)c2)ccc1O (stereo partly specified),inactive,–,inactive
COc1cc(C[C@H]2C(=O)OC[C@@H]2Cc2ccc(O)c(O)c2)ccc1O,–,Active,–
COc1cc([C@H]2c3cc(O)c(OC)cc3C[C@H]3C(=O)OC[C@H]23)ccc1O,inactive,Active,inactive
COc1cc([C@H]2c3cc(O)c(OC)cc3C[C@H]3COC[C@@H]32)ccc1O,Active,inactive,Active

# From ChEMBL document CHEMBL1152389, “A novel and efficient synthesis of highly oxidized lignans by a methyltrioxorhenium/hydrogen peroxide catalytic system. Studies on their apoptogenic and antioxidant activity” (Bioorg Med Chem, 2009)
